Results taken from ChEMBL document CHEMBL1649119, “Daptomycin pharmacokinetics in adult oncology patients with neutropenic fever” (Antimicrob Agents Chemother, 2009).

What was measured:
[1] = Plasma concentration in nonobese adult human at 4 mg/kg, iv administered as single dose 30 mins infusion measured after 24 hrs; format: ADME, organism-based; set-up: dose 4 mg/kg, route intravenous
[2] = Half life in healthy adult human at 6 mg/kg, iv administered as single dose 30 mins infusion; format: ADME, organism-based; set-up: dose 6 mg/kg, route intravenous; conditions: in vivo
[3] = Apparent volume of distribution during terminal phase in healthy human at 4 mg/kg, iv administered as 30 mins infusion every 24 hrs measured on day 7; format: ADME, organism-based; set-up: dose 4 mg/kg, route intravenous; conditions: in vivo
Homo sapiens [4] = assay: Unbound clearance in healthy human at 6 mg/kg, iv administered as 30 mins infusion every 24 hrs measured on day 7; format: ADME, organism-based; set-up: dose 6 mg/kg, route intravenous; conditions: in vivo
Homo sapiens [5] = assay: Volume of distribution in central compartment in healthy human at 4 mg/kg, iv administered as single dose 30 mins infusion; format: ADME, organism-based; set-up: dose 4 mg/kg, route intravenous; conditions: in vivo, 0.5 h
[6] = Cmax in healthy human at 8 mg/kg, iv administered as 30 mins infusion every 24 hrs measured on day 14; format: ADME, organism-based; set-up: dose 8 mg/kg, route intravenous; conditions: in vivo
[7] = AUC (0 to infinity) in healthy human at 6 mg/kg, iv administered as 30 mins infusion every 24 hrs measured on day 1; format: ADME, organism-based; set-up: time infinity, dose 6 mg/kg, route intravenous; conditions: plasma
[8] = Cmax in nonobese human at 4 mg/kg, iv administered as single dose 30 mins infusion; format: ADME, organism-based; set-up: dose 4 mg/kg, route intravenous; conditions: in vivo
[9] = Clearance in healthy human at 6 mg/kg, iv administered as 30 mins infusion every 24 hrs measured on day 1; format: ADME, organism-based; set-up: dose 6 mg/kg, route intravenous; conditions: in vivo
Homo sapiens [10] = assay: Unbound clearance in healthy human at 4 mg/kg, iv administered as 30 mins infusion every 24 hrs measured on day 7; format: ADME, organism-based; set-up: dose 4 mg/kg, route intravenous; conditions: in vivo
[11] = Clearance in healthy human at 8 mg/kg, iv administered as 30 mins infusion every 24 hrs measured on day 7; format: ADME, organism-based; set-up: dose 8 mg/kg, route intravenous; conditions: in vivo
[12] = Apparent volume of distribution during terminal phase in healthy human subjects at 6 mg/kg, iv administered as 30 mins infusion every 24 hrs measured on day 4; format: ADME, organism-based; set-up: dose 6 mg/kg, route intravenous; conditions: in vivo
[13] = Plasma concentration in young healthy human at 4 mg/kg, iv administered as single dose 30 mins infusion measured after 24 hrs; format: ADME, organism-based; set-up: dose 4 mg/kg, route intravenous
[14] = Clearance in healthy human subjects at 10 mg/kg, iv administered as 30 mins infusion every 24 hrs measured on day 4; format: ADME, organism-based; set-up: dose 10 mg/kg, route intravenous; conditions: in vivo
[15] = Apparent volume of distribution during terminal phase in healthy human subjects at 8 mg/kg, iv administered as 30 mins infusion every 24 hrs measured on day 1; format: ADME, organism-based; set-up: dose 8 mg/kg, route intravenous; conditions: in vivo
[16] = Mean residence time in adult human subjects at 6 mg/kg, iv administered as single dose 30 mins infusion; format: ADME, organism-based; set-up: dose 6 mg/kg, route intravenous; conditions: in vivo
[17] = Half life in healthy human at 6 mg/kg, iv administered as 30 mins infusion every 24 hrs measured on day 1; format: ADME, organism-based; set-up: dose 6 mg/kg, route intravenous; conditions: in vivo
[18] = Volume of distribution at steady state in morbidly obese adult human at 4 mg/kg, iv administered as single dose 30 mins infusion; format: ADME, organism-based; set-up: dose 4 mg/kg, route intravenous; conditions: in vivo, read-out: Vdss
[19] = AUC (0 to infinity) in healthy human at 4 mg/kg, iv administered as single dose 30 mins infusion; format: ADME, organism-based; set-up: time infinity, dose 4 mg/kg, route intravenous; conditions: plasma
[20] = Clearance in healthy human at 8 mg/kg, iv administered as 30 mins infusion every 24 hrs measured on day 1; format: ADME, organism-based; set-up: dose 8 mg/kg, route intravenous; conditions: in vivo
[21] = Mean residence time in adult human with hepatic impairment at 6 mg/kg, iv administered as single dose 30 mins infusion; format: ADME, organism-based; set-up: dose 6 mg/kg, route intravenous; conditions: in vivo
[22] = Clearance in healthy human subjects at 6 mg/kg, iv administered as 30 mins infusion every 24 hrs measured on day 4; format: ADME, organism-based; set-up: dose 6 mg/kg, route intravenous; conditions: in vivo
[23] = Cmax in healthy human subjects at 10 mg/kg, iv administered as 30 mins infusion every 24 hrs measured on day 1; format: ADME, organism-based; set-up: dose 10 mg/kg, route intravenous; conditions: in vivo
[24] = AUC (0 to infinity) in healthy human at 6 mg/kg, iv administered as 30 mins infusion every 24 hrs measured on day 7; format: ADME, organism-based; set-up: time infinity, dose 6 mg/kg, route intravenous; conditions: plasma
[25] = Cmax in healthy human at 4 mg/kg, iv administered as single dose 30 mins infusion; format: ADME, organism-based; set-up: dose 4 mg/kg, route intravenous; conditions: in vivo
[26] = Renal clearance in moderately obese adult human at 4 mg/kg, iv administered as single dose 30 mins infusion; format: ADME, organism-based, Kidney; set-up: dose 4 mg/kg, route intravenous; conditions: in vivo, read-out: CL_renal (converted)
Homo sapiens [27] = assay: Unbound clearance in healthy human at 6 mg/kg, iv administered as 30 mins infusion every 24 hrs measured on day 1; format: ADME, organism-based; set-up: dose 6 mg/kg, route intravenous; conditions: in vivo
[28] = Plasma concentration in moderately obese adult human at 4 mg/kg, iv administered as single dose 30 mins infusion measured after 24 hrs; format: ADME, organism-based; set-up: dose 4 mg/kg, route intravenous
[29] = Half life in adult human with hepatic impairment at 6 mg/kg, iv administered as single dose 30 mins infusion; format: ADME, organism-based; set-up: dose 6 mg/kg, route intravenous; conditions: in vivo
[30] = Drug excretion in old healthy human urine assessed as unchanged drug at 4 mg/kg, iv administered as single dose 30 mins infusion; format: ADME, organism-based; set-up: dose 4 mg/kg, route intravenous; conditions: read-out: Drug uptake
[31] = Half life in healthy human at 6 mg/kg, iv administered as 30 mins infusion every 24 hrs measured on day 7; format: ADME, organism-based; set-up: dose 6 mg/kg, route intravenous; conditions: in vivo
Homo sapiens [32] = assay: Clearance in healthy human at 4 mg/kg, iv administered as single dose 30 mins infusion; format: ADME, organism-based; set-up: dose 4 mg/kg, route intravenous; conditions: in vivo, 0.5 h
[33] = Apparent volume of distribution during terminal phase in healthy human at 8 mg/kg, iv administered as 30 mins infusion every 24 hrs measured on day 14; format: ADME, organism-based; set-up: dose 8 mg/kg, route intravenous; conditions: in vivo
[34] = Half life in healthy human subjects at 8 mg/kg, iv administered as 30 mins infusion every 24 hrs measured on day 4; format: ADME, organism-based; set-up: dose 8 mg/kg, route intravenous; conditions: in vivo
[35] = Apparent volume of distribution during terminal phase in healthy human subjects at 12 mg/kg, iv administered as 30 mins infusion every 24 hrs measured on day 4; format: ADME, organism-based; set-up: dose 12 mg/kg, route intravenous; conditions: in vivo
[36] = Clearance in healthy human subjects at 8 mg/kg, iv administered as 30 mins infusion every 24 hrs measured on day 4; format: ADME, organism-based; set-up: dose 8 mg/kg, route intravenous; conditions: in vivo
[37] = AUC (0 to infinity) in old healthy human at 4 mg/kg, iv administered as single dose 30 mins infusion; format: ADME, organism-based; set-up: dose 4 mg/kg, route intravenous, time infinity; conditions: plasma
[38] = Cmax in healthy human subjects at 12 mg/kg, iv administered as 30 mins infusion every 24 hrs measured on day 4; format: ADME, organism-based; set-up: dose 12 mg/kg, route intravenous; conditions: in vivo
[39] = Clearance in moderately obese adult human at 4 mg/kg, iv administered as single dose 30 mins infusion; format: ADME, organism-based; set-up: dose 4 mg/kg, route intravenous; conditions: in vivo
[40] = Clearance in nonobese human subjects at 4 mg/kg, iv administered as single dose 30 mins infusion; format: ADME, organism-based; set-up: dose 4 mg/kg, route intravenous; conditions: in vivo
[41] = Clearance in cancer patient with neutropenic fever at 6 mg/kg, iv administered as 30 mins infusion every 24 hrs; format: ADME, organism-based; set-up: dose 6 mg/kg, route intravenous; conditions: human, in vivo
Outline: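 29 adult oncology patients with neutropenic fever received 6 mg/kg (total body weight) as a 30-min IV infusion every 24 h. Plasma was sampled predose, at the end of infusion, and at 0.5, 1, 2, 4, 8, 12 and 24 h. Total drug was measured by validated HPLC (linear 1–100 μg/ml). Noncompartmental clearance = dose/AUC0-∞, with AUC from trapezoids plus last concentration/λz. Mean ± SD.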

[42] = Volume of distribution at steady state in cancer patient with neutropenic fever at 6 mg/kg, iv administered as 30 mins infusion every 24 hrs; format: ADME, organism-based; set-up: dose 6 mg/kg, route intravenous; conditions: human, in vivo, read-out: Vdss
[43] = Cmax in healthy human at 4 mg/kg, iv administered as 30 mins infusion every 24 hrs measured on day 1; format: ADME, organism-based; set-up: dose 4 mg/kg, route intravenous; conditions: in vivo
[44] = Drug excretion in nonobese adult human urine assessed as unchanged drug at 4 mg/kg, iv administered as single dose 30 mins infusion; format: ADME, organism-based; set-up: dose 4 mg/kg, route intravenous; conditions: read-out: Drug uptake
Homo sapiens [45] = assay: Apparent volume of distribution during terminal phase in healthy human subjects at 6 mg/kg, iv administered as 30 mins infusion every 24 hrs measured on day 1; format: ADME, organism-based; set-up: dose 6 mg/kg, route intravenous; conditions: in vivo

CCCCCCCCCC(=O)N[C@@H](Cc1c[nH]c2ccccc12)C(=O)N[C@H](CC(N)=O)C(=O)N[C@@H](CC(=O)O)C(=O)N[C@@H]1C(=O)NCC(=O)N[C@@H](CCCN)C(=O)N[C@@H](CC(=O)O)C(=O)N[C@H](C)C(=O)N[C@@H](CC(=O)O)C(=O)NCC(=O)N[C@H](CO)C(=O)N[C@@H]([C@H](C)CC(=O)O)C(=O)N[C@@H](CC(=O)c2ccccc2N)C(=O)O[C@@H]1C
concentration at 24 h [1]: < 3300 ng/mL
half-life [2]: 484 min
Vd [3]: 0.096 L/kg
CL (Homo sapiens [4]): 59.8 mL/h/kg
Vd (Homo sapiens [5]): 3420 mL
Cmax [6]: 130 µg/mL
AUC(0-inf) [7]: 705 µg·h/mL
Cmax [8]: 53.2 µg/mL
clearance [9]: 0.143 mL/min/kg
CL (Homo sapiens [10]): 62.9 mL/h/kg
clearance [11]: 0.118 mL/min/kg
Vd [12]: 0.101 L/kg
concentration at 24 h [13]: < 3300 ng/mL
clearance [14]: 0.147 mL/min/kg
Vd [15]: 0.103 L/kg
MRT [16]: 12.4 h
half-life [17]: 468 min
Vd [18]: 0.18 L/kg
AUC(0-inf) [19]: 530 µg·h/mL
clearance [20]: 0.12 mL/min/kg
MRT [21]: 12 h
clearance [22]: 0.152 mL/min/kg
Cmax [23]: 130 µg/mL
AUC(0-inf) [24]: 747 µg·h/mL
Cmax [25]: 77.5 µg/mL
CL renal at 0.5 h [26]: 0.156 mL/min/kg
CL (Homo sapiens [27]): 59.5 mL/h/kg
concentration at 24 h [28]: 3440 ng/mL
half-life [29]: 538 min
dose excreted at 0.5 h [30]: 34.3%
half-life [31]: 534 min
CL (Homo sapiens [32]): 9.84 mL/min
Vd [33]: 0.095 L/kg
half-life [34]: 498 min
Vd [35]: 0.0976 L/kg
clearance [36]: 0.15 mL/min/kg
AUC(0-inf) [37]: 474 µg·h/mL
Cmax [38]: 184 µg/mL
clearance [39]: 0.271 mL/min/kg
clearance [40]: 0.2 mL/min/kg
clearance [41]: 0.259 mL/min/kg
Vd [42]: 0.18 L/kg
Cmax [43]: 54.6 µg/mL
dose excreted at 0.5 h [44]: 52.3%
Vd (Homo sapiens [45]): 0.1059 L/kg
